The results in this text go back to the array DNA melting data of Ke et al. (doi:10.1101/2024.01.08.574731).

The nature of data set [1]: folding enthalpy; higher = less favourable; fluorescence melt of hairpins on a sequencing array, two-state fit. The settings on record: sodium 0.088 M. A digest of the protocol:
(§1)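 To match UV melts, fitted temperatures were raised by 9.35 °C. These fits were bootstrapped two-state models that gave melting temperature and folding enthalpy, combined by inverse variance over four replicates. The input was normalised Cy3 fluorescence of library hairpins with annealed Cy3 and quencher oligos on a sequenced MiSeq flow cell, imaged in 50 mM Na-HEPES pH 8.0, 25 mM NaCl in 2.5 °C steps up to 60 °C.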

Data set [2] in a line: melting temperature; fluorescence melt of hairpins on a sequencing array, two-state fit, raised by 9.35 °C to match UV melts. As to conditions: sodium 0.088 M. In a few lines:
as §1

As for GACGTCGGAAACGACATC ((.((((....)))).)), the folding enthalpy in data set [1] was -12.7 kcal/mol. In data set [2], the Tm was 37.2 °C.

Take GACGTCGGAAACGGCGTC ((((.((....)).)))): the folding enthalpy in data set [1] was -46.9 kcal/mol. The Tm in data set [2] turned out to be 62.3 °C.

As for GACGTGCGAAAGCATGTC (((.(((....))).))), the folding enthalpy in data set [1] was -35.2 kcal/mol. Besides, in data set [2], the Tm stood at 65.1 °C.

On to GACGTGGCGAAAGCCGTC (((..(((....)))))), for which the folding enthalpy in data set [1] was -16.5 kcal/mol. Besides, the Tm in data set [2] was found to be 50.4 °C.

Turning to GACGTGGGAAACTGCGTC ((((..(....)..)))), in data set [1], the folding enthalpy is -24.6 kcal/mol. Also, the Tm in data set [2] came out at 47.6 °C.

As for GACGTTGGAAACAACATC ((.((((....)))).)), in data set [1], the folding enthalpy was -16.8 kcal/mol. The Tm in data set [2] worked out at 32.4 °C.

For the sequence GACGTTGGAAACGACGTC (((((.(....).))))), the folding enthalpy in data set [1] was -35.1 kcal/mol. Further, the Tm in data set [2] came to 55.8 °C.

In the case of GACTAACGAAAGTTGGTC (((.(((....))).))), in data set [1], the folding enthalpy is -40.4 kcal/mol. Moreover, in data set [2], the Tm is 51.3 °C.

On to GACTAAGGAAACTTAGTC (((((((....))))))), for which the folding enthalpy in data set [1] was -35.1 kcal/mol. For the same sequence, in data set [2], the Tm came out at 52.5 °C.

With GACTAAGGAAACTTGGTC (((.(((....))).))), the folding enthalpy in data set [1] is -30.1 kcal/mol. The Tm in data set [2] was 39.3 °C.

On to GACTACCGAAAGGTGTC (((.(((....)))))), for which the folding enthalpy in data set [1] was -21.6 kcal/mol. The Tm in data set [2] was found to be 49.6 °C.

Consider GACTACGAAAGTAATGTC ((((((....)))..))), for which the folding enthalpy in data set [1] was -15.7 kcal/mol. The Tm in data set [2] was 34.3 °C.

Consider GACTACGAAAGTAGCGTC ((((((....)))..))), for which the folding enthalpy in data set [1] was -12.7 kcal/mol. Moreover, the Tm in data set [2] is 43.8 °C.

In the case of GACTAGCGAAAGCTCGTC (((.(((....))).))), the folding enthalpy in data set [1] is -19.1 kcal/mol. Besides, in data set [2], the Tm was 48 °C.

On to GACTAGCGAAAGCTGTC (((.(((....)))))), for which the folding enthalpy in data set [1] is -19.6 kcal/mol. Further, the Tm in data set [2] amounted to 50.3 °C.

On to GACTAGGAAACTAGTC ((((((....)))))), for which, in data set [1], the folding enthalpy was -34 kcal/mol. For the same sequence, the Tm in data set [2] amounted to 50.8 °C.

As to GACTCACGAAAGTGCGTC (((.(((....))).))), the folding enthalpy in data set [1] is -32.8 kcal/mol. Moreover, in data set [2], the Tm stood at 50.6 °C.

Turning to GACTCAGGAAACCGAGTC (((((.(....).))))), the folding enthalpy in data set [1] was -29.8 kcal/mol. Besides, in data set [2], the Tm came to 46.2 °C.

On to GACTCCCCGAAAGGGGTC (((..(((....)))))), for which the folding enthalpy in data set [1] is -7.79 kcal/mol. Moreover, in data set [2], the Tm amounted to 31.4 °C.

With GACTCCCGAAAGGGGGTC (((.(((....))).))), in data set [1], the folding enthalpy was -33.4 kcal/mol. Also, the Tm in data set [2] stood at 63.7 °C.

Take GACTCCGAAAGGACTGTC ((((((....)))..))): the folding enthalpy in data set [1] is -15.7 kcal/mol. Besides, the Tm in data set [2] turned out to be 32.7 °C.

Consider GACTCCGAAAGGAGCGTC ((((((....)))..))), for which the folding enthalpy in data set [1] is -13.4 kcal/mol. The Tm in data set [2] amounted to 49.9 °C.

As for GACTCCGAAAGGATAGTC ((((((....)))..))), the folding enthalpy in data set [1] was -22.5 kcal/mol. For the same sequence, the Tm in data set [2] is 41.5 °C.

GACTCCGAAAGGATCGTC ((((((....)))..))): the folding enthalpy in data set [1] was -23.3 kcal/mol. Further, the Tm in data set [2] was found to be 42.1 °C.

With GACTCTACGAAAGTAGTC (((..(((....)))))), the folding enthalpy in data set [1] is -10.9 kcal/mol. For the same sequence, the Tm in data set [2] came to 30.1 °C.

On to GACTCTGGAAACAGGGTC (((.(((....))).))), for which the folding enthalpy in data set [1] is -30.7 kcal/mol. In data set [2], the Tm was 49.4 °C.

For the sequence GACTGACCGAAAGGTGTC (((..(((....)))))), in data set [1], the folding enthalpy is -16.9 kcal/mol. Also, the Tm in data set [2] stood at 41.4 °C.

As for GACTGACGAAAGTCGGTC (((.(((....))).))), the folding enthalpy in data set [1] was -37.2 kcal/mol. The Tm in data set [2] is 62 °C.

As to GACTGACGAAAGTCGTC (((.(((....)))))), in data set [1], the folding enthalpy was -14.2 kcal/mol. Moreover, in data set [2], the Tm amounted to 52.6 °C.

Consider GACTGCCGAAAGGCCGTC (((.(((....))).))), for which, in data set [1], the folding enthalpy was -25 kcal/mol. In data set [2], the Tm is 53.4 °C.

For GACTGCGAAAGCAAGGTC ((((((....)))..))), the folding enthalpy in data set [1] is -15.3 kcal/mol. The Tm in data set [2] was 45.1 °C.

As for GACTGCGAAAGCACGTC ((((((....))).))), the folding enthalpy in data set [1] is -15.8 kcal/mol. For the same sequence, the Tm in data set [2] came to 56.4 °C.

Regarding GACTGCGGAAACGCAATC ((.((((....)))).)), in data set [1], the folding enthalpy was -15.4 kcal/mol. Besides, in data set [2], the Tm came out at 38 °C.

Consider GACTGCGGAAACGTGGTC (((..((....))..))), for which the folding enthalpy in data set [1] is -32.8 kcal/mol. For the same sequence, the Tm in data set [2] was found to be 46.5 °C.

GACTGGCGAAAGCCCGTC (((.(((....))).))): the folding enthalpy in data set [1] was -18.9 kcal/mol. In addition, the Tm in data set [2] is 49.1 °C.

Regarding GACTGTGGAAACGTAGTC ((((..(....)..)))), the folding enthalpy in data set [1] was -17.5 kcal/mol. Also, the Tm in data set [2] turned out to be 34.8 °C.
